According to ChEMBL document CHEMBL2163334, “Discovery of highly potent and selective pan-Aurora kinase inhibitors with enhanced in vivo antitumor therapeutic index” (J Med Chem, 2012):
Activity calls are given as the source filed them. The rule behind the calls is not given here.

Key:
[1] = Protein binding in plasma; format: ADME, cell-free; settings: read-out: PPB
[2] = target: T1, Aurora kinase B (Homo sapiens, UniProt Q96GD4); test: Binding affinity to Aurora kinase B catalytic domain by competition binding assay
[3] = target: T1, Aurora kinase B; test: Inhibition of Aurora kinase B-mediated histone H3 Ser10 phosphorylation in human HCT116 cells after 2 hrs by sandwich ELISA; format: cell-based, HCT-116
In short: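 HCT-116 cells seeded 4 × 10⁴/well, 4-6 h at 37 °C, then arrested overnight (16-18 h) with nocodazole at 66 ng/mL final. Treated 2 h with nine-point 3-fold dilutions in DMSO; lysed with phosphatase inhibitor, phospho-H3 (Ser10) sandwich ELISA read at 450 nm. IC50 = 50% inhibition of phosphorylation; duplicate runs averaged.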

[4] = test system: HCT-116; test: Antiproliferative activity against human HCT116 cells after 72 hrs by BrdU-based ELISA; format: functional, cell-based; settings: HCT-116, 72 h
In short: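 HCT-116 cells in McCoy's 5A with 10% FBS and pen/strep, seeded 800 cells/well, left overnight at 37 °C, 5% CO2. Nine-point 3-fold serial dilutions in DMSO added for 72 h; BrdU colorimetric ELISA read at 450 and 690 nm. IC50 is the concentration halving proliferation; duplicate runs averaged.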

[5] = target: T2, Aurora kinase A (Homo sapiens, UniProt O14965); test: Inhibition of Aurora kinase A autophosphorylation in human HEK293 cells after 2 hrs by phosphor antibody readout assay; format: cell-based
T2 sequence (O14965 whole entry): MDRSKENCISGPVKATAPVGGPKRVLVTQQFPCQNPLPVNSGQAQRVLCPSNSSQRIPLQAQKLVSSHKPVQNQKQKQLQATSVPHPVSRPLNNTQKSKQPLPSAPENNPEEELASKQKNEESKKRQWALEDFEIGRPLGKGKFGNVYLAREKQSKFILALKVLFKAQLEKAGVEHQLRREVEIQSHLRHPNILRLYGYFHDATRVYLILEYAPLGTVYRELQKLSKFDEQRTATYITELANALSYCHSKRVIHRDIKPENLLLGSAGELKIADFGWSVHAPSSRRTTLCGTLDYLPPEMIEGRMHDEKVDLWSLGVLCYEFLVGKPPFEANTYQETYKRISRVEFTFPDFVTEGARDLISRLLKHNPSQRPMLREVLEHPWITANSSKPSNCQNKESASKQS

[6] = Clearance in athymic Nu/Nu rat at 5 mg/kg, iv administered using TPPW as vehicle; format: ADME, organism-based; design: dose 5 mg/kg, route intravenous; settings: in vivo
In short: (§1)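 Plasma from K3 EDTA blood at 5, 15, 30 min, 1, 2, 4, 6, 24 h; acetonitrile extraction with internal standard, LC-MS/MS on C8 column, 5-95% ACN gradient with 0.05% formic acid.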

[7] = Volume of distribution in Sprague-Dawley rat at 1 mg/kg, iv administered using PEG400/water as vehicle; format: ADME, organism-based; design: dose 1 mg/kg, route intravenous; settings: in vivo
In short: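 SD rats fasted overnight, given 1 mg/kg iv in PEG400/water (3:1, v/v); three per arm. Blood into K3 EDTA at 5, 15, 30 min, 1, 2, 4, 6, 24 h, spun at 4 °C; plasma extracted with six volumes acetonitrile plus internal standard and quantified by LC-MS/MS (C8 column, formic acid/ACN gradient).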

[8] = Volume of distribution in Nu/Nu rat at 5 mg/kg, iv administered using TPPW as vehicle; format: ADME, organism-based; design: dose 5 mg/kg, route intravenous; settings: in vivo; in short: as §1
[9] = AUC (0 to infinity) in Nu/Nu rat at 15 mg/kg, iv administered using TPPW as vehicle; format: ADME, organism-based; design: dose 15 mg/kg, route intravenous, time infinity; settings: plasma; in short: as §1
[10] = AUC (0 to infinity) in Nu/Nu rat at 50 mg/kg, iv administered using TPPW as vehicle; format: ADME, organism-based; design: time infinity, dose 50 mg/kg, route intravenous; settings: plasma; in short: as §1
[11] = Half life in Nu/Nu rat at 15 mg/kg, iv administered using TPPW as vehicle; format: ADME, organism-based; design: dose 15 mg/kg, route intravenous; settings: in vivo; in short: as §1
[12] = Half life in Nu/Nu rat at 50 mg/kg, iv administered using TPPW as vehicle; format: ADME, organism-based; design: dose 50 mg/kg, route intravenous; settings: in vivo; in short: as §1
[13] = target: T1, Aurora kinase B; test: Inhibition of Aurora kinase B in human HCT116 cells assessed as induction of 8N polyploidy; format: cell-based; settings: HCT-116
[14] = test system: HCT-116; test: Antitumor activity against human HCT116 cells xenografted in iv dosed athymic nude rat assessed as tumor growth inhibition administered every other day from day 10 post tumor-injection for 3 weeks relative to vehicle treated control; format: functional, organism-based
In short: (§2)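 Subcutaneous flank HCT-116 xenografts in nude rats; at Day 1 groups of 10 with mean tumor 301-306 mm³. Tail-vein iv in TPPW (2% Tween-80, 5% propylene glycol, 10% PG-400, 83% water) at 10 mL/kg, weight-adjusted: days 1,3,5,8,10,12,15,17,19 or days 1-4, 8-11, 15-18. Irinotecan control 100 mg/kg ip weekly ×3.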

[15] = test system: HCT-116; test: Antitumor activity against human HCT116 cells xenografted in athymic nude rat assessed as tumor growth inhibition at 5 mg/kg, iv administered every other day from day 10 post tumor-injection for 3 weeks relative to vehicle treated control; format: functional; settings: read-out: TGI; in short: as §2
[16] = test system: HCT-116; test: Antitumor activity against human HCT116 cells xenografted in athymic nude rat assessed as tumor growth inhibition at 10 mg/kg, iv administered every other day from day 10 post tumor-injection for 3 weeks relative to vehicle treated control; format: functional; settings: read-out: TGI; in short: as §2
[17] = test system: HCT-116; test: Antitumor activity against human HCT116 cells xenografted in athymic nude rat assessed as tumor growth inhibition at 20 mg/kg, iv administered every other day from day 10 post tumor-injection for 3 weeks relative to vehicle treated control; format: functional; settings: read-out: TGI; in short: as §2
[18] = test system: HCT-116; test: Antitumor activity against human HCT116 cells xenografted in athymic nude rat assessed as tumor growth inhibition at 2.5 mg/kg, iv administered QD for 4 days per week followed by 3 days off per week for 3 weeks; format: functional, organism-based; design: dose 2.5 mg/kg; in short: as §2
[19] = test system: HCT-116; test: Antitumor activity against human HCT116 cells xenografted in athymic nude rat assessed as tumor growth inhibition at 5 mg/kg, iv administered QD for 4 days per week followed by 3 days off per week for 3 weeks; format: functional, organism-based; design: dose 5 mg/kg; in short: as §2
[20] = test system: HCT-116; test: Antitumor activity against human HCT116 cells xenografted in athymic nude rat assessed as tumor growth inhibition at 10 mg/kg, iv administered QD for 4 days per week followed by 3 days off per week for 3 weeks; format: functional, organism-based; design: dose 10 mg/kg; in short: as §2
[21] = test system: Rattus norvegicus; test: Toxicity in athymic nude rat bearing human HCT116 cells assessed as adverse effects at 2.5 mg/kg, iv administered QD for 4 days per week followed by 3 days off per week for 3 weeks; format: organism-based, HCT-116; design: dose 2.5 mg/kg, route intravenous; settings: in vivo; in short: as §2
[22] = test system: Rattus norvegicus; test: Toxicity in athymic nude rat bearing human HCT116 cells assessed as adverse effects at 5 to 10 mg/kg, iv administered QD for 4 days per week followed by 3 days off per week for 3 weeks; format: organism-based, HCT-116; design: dose 5-10 mg/kg, route intravenous; settings: in vivo; in short: as §2
[23] = target: T3, Aurora kinase C (Homo sapiens, UniProt Q9UQB9); test: Binding affinity to Aurora kinase C
T3 sequence (Q9UQB9 whole entry): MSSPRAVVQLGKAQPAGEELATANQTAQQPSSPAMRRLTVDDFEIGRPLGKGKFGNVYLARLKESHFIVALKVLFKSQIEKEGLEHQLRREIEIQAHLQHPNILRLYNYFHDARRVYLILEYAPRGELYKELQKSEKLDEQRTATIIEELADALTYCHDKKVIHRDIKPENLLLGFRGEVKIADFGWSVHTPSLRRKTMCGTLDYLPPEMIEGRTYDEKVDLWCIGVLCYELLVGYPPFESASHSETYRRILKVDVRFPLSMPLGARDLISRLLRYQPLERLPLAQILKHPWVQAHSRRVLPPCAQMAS

T1 sequence (Q96GD4 whole entry, the tested form may be a part): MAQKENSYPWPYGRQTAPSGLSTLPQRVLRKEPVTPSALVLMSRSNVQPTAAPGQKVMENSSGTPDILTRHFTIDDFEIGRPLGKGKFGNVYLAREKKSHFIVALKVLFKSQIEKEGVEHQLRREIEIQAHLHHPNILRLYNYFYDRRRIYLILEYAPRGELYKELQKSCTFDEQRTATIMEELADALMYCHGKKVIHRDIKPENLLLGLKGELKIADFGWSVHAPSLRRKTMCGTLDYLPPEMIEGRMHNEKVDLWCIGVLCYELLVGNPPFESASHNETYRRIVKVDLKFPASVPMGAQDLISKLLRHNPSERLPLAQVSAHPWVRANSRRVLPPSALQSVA

- fraction unbound [1]: 0.01
- Kd [2]: 1.7 nM
- IC50 [3]: 6.1 nM
- IC50 [4]: 1.2 nM
- IC50 [5]: 1 nM
- clearance [6]: 19.2 mL/min/kg
- Vd [7]: 7 L/kg
- Vd [8]: 0.7 L/kg
- AUC(0-inf) [9]: 34.4 µM·h
- AUC(0-inf) [10]: 181 µM·h
- half-life [11]: 3.7 h
- half-life [12]: 2.9 h
- inhibition [13]: Dose-dependent effect
- Kd [23]: < 10 nM
Structure (SMILES): Cc1cc(Nc2nc(Sc3ccc(NC(=O)CN4CC[C@@H](C(=O)N5CCC(F)(F)C5)C4)cc3)nn3cccc23)n[nH]1
- TGI [14]: Active
- inhibition in vivo at 5 mg/kg [15]: 45%
- inhibition in vivo at 10 mg/kg [16]: 60%
- inhibition in vivo at 20 mg/kg [17]: 85%
- TGI [18]: Active
- TGI [19]: Active
- TGI [20]: Active
- Activity [21]: Non-toxic
- Activity [22]: Non-toxic
